Experiment [1] deals with T1, Glutathione S-transferase P (Homo sapiens, UniProt P09211). Put plainly: Inactivation of recombinant human Glutathione S-transferase P. A digest of the protocol: (§1)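 Recombinant human GSTP1-1 (E. coli-expressed, glutathione-agarose purified), 0.1 mg/mL, preincubated with haloenol lactone (0.17 mM, added in ethanol; vehicle control) in phosphate buffer pH 7.4 at 30 °C. Aliquots taken at 0, 2, 5, 12 min. Residual activity read by Habig assay: 1.0 mM GSH + 1.0 mM CDNB, 0.1 M phosphate pH 6.5, A340, corrected for nonenzymatic rate; kobs from time course.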
Target sequence in this assay (P09211 2-210 limits assumed): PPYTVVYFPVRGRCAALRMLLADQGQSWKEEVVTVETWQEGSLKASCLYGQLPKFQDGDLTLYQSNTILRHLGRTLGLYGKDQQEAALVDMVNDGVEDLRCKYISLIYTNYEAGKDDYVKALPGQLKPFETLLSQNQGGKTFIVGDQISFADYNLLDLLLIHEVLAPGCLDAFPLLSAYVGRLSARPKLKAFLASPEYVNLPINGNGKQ

For experiment [2], the target named is T1, Glutathione S-transferase P. Put plainly: (§2) Inhibitory activity for human glutathione S-transferase-pi isozyme was determined. The method in brief: as §1
Target sequence in this assay (P09211 whole entry): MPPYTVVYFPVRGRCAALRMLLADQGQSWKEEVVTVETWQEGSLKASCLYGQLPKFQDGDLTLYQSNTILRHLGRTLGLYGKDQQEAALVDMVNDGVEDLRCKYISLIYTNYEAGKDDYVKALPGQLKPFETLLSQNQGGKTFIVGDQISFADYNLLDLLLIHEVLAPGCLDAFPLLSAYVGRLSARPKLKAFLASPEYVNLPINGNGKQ
Experiment [3] has the same target. Described as §2. The method in brief: as §1
The source holds these as a separate data set.
Target sequence in this assay (P09211 2-210 limits assumed): as the sequence (P09211 2-210 limits assumed) above

Experiment [4] shares this target. In words: (§3) Inhibitory activity for human Glutathione S-transferase P was determined. A digest of the protocol:
as §1
Target sequence in this assay (P09211 whole entry): as the sequence (P09211 whole entry) above

Experiment [5] shares this target. Described as §3. A digest of the protocol:
as §1
Target sequence in this assay (P09211 2-210 limits assumed): as the sequence (P09211 2-210 limits assumed) above
The source holds these as a separate data set.

This passage reports K obs, Ki and Kina results from ChEMBL document CHEMBL1149331, “Design, synthesis, and structure-activity relationships of haloenol lactones: site-directed and isozyme-selective glutathione S-transferase inhibitors” (J Med Chem, 2004).

The source made the active and inactive calls. The calls are words filed in the database; no cut-off is given here.

With `O=C1O/C(=C/Br)CC1CCCCc1ccccc1` (stereo not given), the K obs in experiment [1] was determined as 0.0366.

Regarding `O=C1O/C(=C/Br)CC1Cc1ccccc1` (stereo not given), the K obs in experiment [1] turned out to be 0.101.

As to `CCCCCCCC1C/C(=C\Br)OC1=O` (stereo not given), in experiment [1], the K obs amounted to 0.0608.

For the molecule `CCCCCCCCC1C/C(=C\Br)OC1=O` (stereo not given), the K obs in experiment [1] was determined as 0.0382.

For `O=C1O/C(=C/Br)CC1CC1CCCCC1` (stereo not given), the K obs in experiment [1] came to 0.0438.

`O=C1O/C(=C/I)CC1C/C=C/c1ccccc1` (stereo not given): the K obs in experiment [1] was determined as 0.0421.

`O=C1O/C(=C/Br)CC1C/C=C/c1ccc(C(F)(F)F)cc1` (stereo not given): the K obs in experiment [1] was found to be 0.0364.

Turning to `O=C1O/C(=C/Br)CC1c1ccccc1` (stereo not given), in experiment [1], the K obs was determined as 0.15. The Ki in experiment [2] was determined as 124 µM. This molecule showed a Kina in experiment [3] of 0.097 min⁻¹.

As for `C/C(Br)=C1/CC(C/C=C/c2ccccc2)C(=O)O1` (stereo not given), the K obs in experiment [1] is 0.0322.

As to `O=C1O/C(=C/Br)CC1CCc1ccccc1` (stereo not given), the K obs in experiment [1] amounted to 0.0632.

As for `COc1ccc(/C=C/CC2C/C(=C\Br)OC2=O)cc1` (stereo not given), the K obs result in experiment [1] is “inactive”.

Consider `O=C1O/C(=C/Br)CC1CCCc1ccccc1` (stereo not given), for which, in experiment [1], the K obs turned out to be 0.0439.

For the molecule `CCCCCCC1C/C(=C\Br)OC1=O` (stereo not given), the K obs in experiment [1] stood at 0.0847.

For `CCCCCCCCCC1C/C(=C\Br)OC1=O` (stereo not given), the K obs in experiment [1] was found to be 0.0359.

Regarding `O=C1O/C(=C/Br)CC1C/C=C/c1ccccc1` (stereo not given), the K obs in experiment [1] amounted to 0.0604. Also, in experiment [4], affinity was put at a Ki of 6.1 µM. In experiment [5], the Kina worked out at 0.025 min⁻¹.

For the molecule `O=C1O/C(=C/Br)CC1Cc1ccc2ccccc2c1` (stereo not given), in experiment [1], the K obs came out at 0.0499.

As usually defined, the Ki is the dissociation constant of the complex between target and ligand, obtained from inhibition or displacement. Read a low Ki as a stronger hold on the target.
